Data taken from ChEMBL document CHEMBL1144782, “Isoindolo[2,1-a]quinoxaline derivatives, novel potent antitumor agents with dual inhibition of tubulin polymerization and topoisomerase I” (2008).
Activity calls are given as the source filed them. The calls are words filed in the database; no cut-off is given here.

Key:
Jurkat = experiment: Cell cycle arrest in human Jurkat cells at mitosis at 0.5 uM after 24 hrs; assay type: functional
Outline: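 Exponentially growing Jurkat cells were exposed for 24 h, then pelleted at 400g for 5 min. Hypotonic KCl (75 mM, 4 °C) was applied for 20 min, followed by methanol–acetic acid (3:1) fixation and Giemsa staining. 400 cells per treatment were scored microscopically; mitotic index is the fraction with mitotic figures. Three independent experiments, mean ± SEM.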

MCF7 = experiment: Cell viability against human MCF7 cells at 10 uM; assay type: functional
NCI-H460 = experiment: Cell viability against human NCI-H460 cells at 10 uM; assay type: functional
SF-268 = experiment: Cell viability against human SF268 cells at 10 uM; assay type: functional
Tubulin (Sus scrofa) = Tubulin (Sus scrofa) (UniProt P02554+P02550); experiment: Inhibition of pig brain tubulin polymerization at 3 uM
A549 = experiment: Disruption of tubulin network in human A549 cells assessed as disaggregation of microtubules at 1 uM […]; assay type: functional, cell-based

Sequence of Tubulin (Sus scrofa) (P02550 whole entry, looked up): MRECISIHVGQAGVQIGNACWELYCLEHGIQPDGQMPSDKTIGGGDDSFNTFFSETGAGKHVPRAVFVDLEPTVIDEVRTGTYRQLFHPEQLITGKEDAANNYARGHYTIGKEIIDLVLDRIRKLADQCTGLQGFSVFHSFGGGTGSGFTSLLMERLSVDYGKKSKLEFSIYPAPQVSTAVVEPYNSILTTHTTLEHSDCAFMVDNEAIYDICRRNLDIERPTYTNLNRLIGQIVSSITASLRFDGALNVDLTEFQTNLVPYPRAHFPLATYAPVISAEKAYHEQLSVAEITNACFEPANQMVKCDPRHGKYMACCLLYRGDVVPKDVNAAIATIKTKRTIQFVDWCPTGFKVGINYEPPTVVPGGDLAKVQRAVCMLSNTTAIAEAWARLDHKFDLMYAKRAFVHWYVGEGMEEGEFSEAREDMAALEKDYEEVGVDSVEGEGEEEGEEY
Sequence of Tubulin (Sus scrofa) (P02554 whole entry, looked up): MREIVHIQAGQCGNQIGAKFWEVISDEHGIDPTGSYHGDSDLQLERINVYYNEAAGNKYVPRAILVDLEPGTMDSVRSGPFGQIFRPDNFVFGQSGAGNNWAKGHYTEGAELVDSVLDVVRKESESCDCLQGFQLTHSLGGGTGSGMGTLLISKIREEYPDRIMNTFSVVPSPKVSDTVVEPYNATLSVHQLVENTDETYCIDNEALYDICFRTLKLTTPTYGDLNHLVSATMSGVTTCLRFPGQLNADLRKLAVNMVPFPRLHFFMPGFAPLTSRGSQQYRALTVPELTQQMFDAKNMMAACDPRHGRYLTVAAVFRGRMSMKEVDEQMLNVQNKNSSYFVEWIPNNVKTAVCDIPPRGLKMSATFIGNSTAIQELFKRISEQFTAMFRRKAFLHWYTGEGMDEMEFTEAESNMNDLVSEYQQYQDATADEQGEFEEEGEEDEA

Structure (SMILES) | Activity (MCF7) | Activity (NCI-H460) | Activity (SF-268) | other results
COc1cc2c(c(OC)c1OC)-c1ccc(OC)c(=O)cc1[C@@H](NC(C)=O)CC2 [COLCHICINE] |  |  |  | Activity (Jurkat): 50%
N#Cc1c2ccccc2c2cnc3cc(Cl)c(Cl)cc3n12 | 108% | 104% | 104% | 
CC(=O)O[C@H]1C(=O)[C@@]2(C)[C@H]([C@H](OC(=O)c3ccccc3)[C@]3(O)C[C@H](OC(=O)[C@H](O)[C@@H](NC(=O)c4ccccc4)c4ccccc4)C(C)=C1C3(C)C)[C@]1(OC(C)=O)CO[C@@H]1C[C@@H]2O |  |  |  | Activity (Tubulin (Sus scrofa)): Active
Cc1cc2ncc3c4ccccc4c(C#N)n3c2cc1C | 97% | 78% | 83% | 
N#Cc1c2ccccc2c2cnc3ccccc3n12 | 107% | 91% | 94% | 
CC[C@]1(O)C[C@@H]2CN(CCc3c([nH]c4ccccc34)[C@@](C(=O)OC)(c3cc4c(cc3OC)N(C)[C@H]3[C@@](O)(C(=O)OC)[C@H](OC(C)=O)[C@]5(CC)C=CCN6CC[C@]43[C@@H]65)C2)C1 |  |  |  | Activity (A549): Active
